Experimental data as given in ChEMBL document CHEMBL2417356, “Identification of 2,3-disubstituted pyridines as potent, orally active PDE4 inhibitors” (Bioorg Med Chem, 2013).
Activity calls are given as the source filed them. No cut-off for these calls is given here.

What was measured:
Cavia porcellus [1] = species on record: Cavia porcellus; test: Inhibition of Hartley guinea pig eosinophil PDE4 assessed as cAMP hydrolysis at 100 nM by two-step radioisotope method relative to control
[2] = (§1) Inhibition of Hartley guinea pig eosinophil PDE4 assessed as cAMP hydrolysis by two-step radioisotope method; set-up: species or system Cavia porcellus
Outline: (§2)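 PDE4 purified from eosinophils of male Hartley guinea pigs (~500 g) given 5 mg polymyxin B. Activity measured by a modified two-step radioisotope method with [3H]cAMP substrate, quantifying hydrolyzed cAMP. IC50 taken as the concentration giving 50% inhibition of hydrolysis, from concentration–response curves. Three experiments per agent.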

Cavia porcellus [3] = species on record: Cavia porcellus; test: as §1; outline: as §2
Mus musculus = test: Antiinflammatory activity in mouse assessed as inhibition ovalbumin-induced eosinophil infiltration into lung at 10 mg/kg, po administered 30 mins prior to ovalbumin challenge followed by once per day compound administration measured after 2 days relative to vehicle-treated control; type: functional
Outline: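 Male mice, 5 weeks old, OVA-sensitized. Dosed orally 30 min before intranasal OVA challenge and once daily for the next 2 days. Challenge given 7 days after the last sensitizing OVA injection, under anaesthesia. Bronchoalveolar lavage under pentobarbital 3 days post-challenge. BALF diluted 10-fold in Turk's solution and living infiltrated cells counted. % inhibition calculated against vehicle group.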

Cavia porcellus [4] = test: Bronchodilatory activity in ovalbumin-treated guinea pig at 10 mg/kg, po administered 1 hr prior to ovalbumin challenge relative to vehicle-treated control; type: functional
Outline: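 Male guinea pigs OVA-sensitized at 3 weeks old, studied 6 weeks later. Anesthetized, tracheally cannulated and ventilated with room air at 60 strokes/min. Air-overflow measured by the Konzett-Rössler method. Bronchospasm induced by i.v. OVA via hind-paw vein. Peak response taken within 10 min of challenge as % of theoretical maximum. Oral dosing 1 h before challenge; % inhibition against vehicle.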

Brc1cccc(Sc2ncccc2OCCCc2cccnc2)c1
inhibition (Cavia porcellus [1]): 69%

N#CCCCOc1cccnc1Sc1cccc(Br)c1
IC50 [2]: 104 nM

O=C(c1cccc(Br)c1)c1ccccn1
inhibition (Cavia porcellus [3]): inactive

COc1ccc(C2CNC(=O)C2)cc1OC1CCCC1 (centres undefined) [ROLIPRAM]
inhibition in vivo at 10 mg/kg (Mus musculus): 39% | IC50 [2]: 54 nM

Brc1cccc(Sc2ncccc2OCCCCc2ccncc2)c1
inhibition (Cavia porcellus [1]): 3%

Brc1cccc(Sc2ncccc2OCCCc2ccncc2)c1
Activity (Cavia porcellus [4]): 77% | inhibition in vivo at 10 mg/kg (Mus musculus): 50% | IC50 [2]: 34 nM | inhibition (Cavia porcellus [1]): 80%

Brc1cccc(Sc2ncccc2OCCCCc2cccnc2)c1
inhibition (Cavia porcellus [1]): 5%

Brc1cccc(Sc2ncccc2OCCc2cccnc2)c1
inhibition (Cavia porcellus [1]): 60%

Brc1cccc(Sc2ncccc2OCCc2ccncc2)c1
inhibition (Cavia porcellus [1]): 56%

Brc1cccc(Sc2ncccc2OCCCc2ccccn2)c1
inhibition (Cavia porcellus [1]): 10%
